# NadD inh – inhibitors of Staphylococcus aureus NadD; purified NadD enzyme, colorimetric absorbance read-out; inhibition, % at 20 µM; 360,000 tested, 0.78% active; AID 602399; in the data active = inhibition above about 26%
# ABHD5 PLIN5 PPI – blocks binding of human ABHD5 to perilipin-5; Q00G26+Q8WTS1; Split G. princeps luciferase complementation, luminescence, 4 h; inhibition, % at 4 µM; 360,000 tested, 0.78% active;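 active = inhibition above the mean inhibition across every tested compound plus 3 SD, cut at about 22% in these data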;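 also: 0% = DMSO only wells and the 100% control is not disclosed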
# Target sequence (Q00G26 whole entry, looked up): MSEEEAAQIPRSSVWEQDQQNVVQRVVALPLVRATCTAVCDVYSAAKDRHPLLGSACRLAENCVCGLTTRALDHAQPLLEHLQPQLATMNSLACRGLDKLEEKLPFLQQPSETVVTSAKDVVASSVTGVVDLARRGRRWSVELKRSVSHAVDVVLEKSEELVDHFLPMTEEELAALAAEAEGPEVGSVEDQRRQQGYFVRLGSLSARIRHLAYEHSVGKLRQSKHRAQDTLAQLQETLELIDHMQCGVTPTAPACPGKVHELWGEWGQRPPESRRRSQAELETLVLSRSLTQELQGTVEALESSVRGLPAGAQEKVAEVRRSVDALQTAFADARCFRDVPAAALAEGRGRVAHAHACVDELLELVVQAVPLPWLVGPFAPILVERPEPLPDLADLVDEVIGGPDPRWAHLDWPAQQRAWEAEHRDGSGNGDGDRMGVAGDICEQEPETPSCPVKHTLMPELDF
# Target sequence (Q8WTS1 whole entry, looked up): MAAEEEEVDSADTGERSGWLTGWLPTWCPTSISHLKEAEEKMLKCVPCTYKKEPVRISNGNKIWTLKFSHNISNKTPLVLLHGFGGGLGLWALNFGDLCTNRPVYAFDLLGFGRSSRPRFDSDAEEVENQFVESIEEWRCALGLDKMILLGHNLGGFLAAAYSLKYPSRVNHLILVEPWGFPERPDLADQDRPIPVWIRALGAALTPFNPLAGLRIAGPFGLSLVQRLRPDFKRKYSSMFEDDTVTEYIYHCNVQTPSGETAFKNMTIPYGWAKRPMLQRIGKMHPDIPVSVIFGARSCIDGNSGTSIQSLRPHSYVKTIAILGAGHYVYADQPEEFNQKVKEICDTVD
# rCAG RNA binder – r(CAG) repeat RNA binding; TO-PRO-1 dye displacement fluorescence; inhibition, % at 3 µM; 370,000 tested, 1.3% active;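 active = inhibition above the plate cutoff, the mean of all test compounds on that plate plus 3 SD, cut at about 35% in these data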;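 also: 0% = DMSO alone and 100% = 100 µM mitoxantrone as full dye displacement; higher means more dye released from RNA so lower well fluorescence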
# core dimer inh – blocks dimerization of HCV core protein; TR-FRET GST/Flag-core106 dimerization, 1536-well; inhibition, % at 5 µM; 300,000 tested, 0.33% active;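 active = inhibition above the mean of all tested compounds plus 3 SD, set per screening campaign, cut at about 45% in these data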
#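 Assay system – GST-tagged and Flag-tagged HCV core protein residues 1-106 · Quantity – core106 proteins, GST 13.5 nM and Flag 17 nM · Benchmarks – unlabelled core106 and no-GST-core106 wells · Read-out basis – percent inhibition of core106 dimerization signal · Detection – time-resolved FRET, ex 340 nm, em 617 and 671 nm · Schedule – 4 h at 22.5 °C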
# NadD conf – NadD (S. aureus) inhibition, single concentration confirmation. shares compounds with NadD inh. purified S. aureus NadD, colorimetric enzyme assay. inhibition, % at 20 µM. 2,000 tested, 13% active; in the data active = inhibition mostly above about 42%, no sharp cut-off; inactive = mostly below about 42%
# Numbers without * were called inactive; x = no result shown. Sampled rows, rich in hits. Any-hit rate of the full collection: about 2.6%.
SMILES,NadD inh,ABHD5 PLIN5 PPI,rCAG RNA binder,core dimer inh,NadD conf
COc1ccc(C(=O)Nc2nc3c(s2)Cc2cc(OC)ccc2-3)cc1,38*,-18,19,20,9
O=C(N=c1ccn(-c2nc3ccccc3nc2NS(=O)(=O)c2ccc(Cl)cc2)cc1)c1cccs1,29*,0,4,29,4
COc1cccc(CNC(=O)c2ccccc2N)c1,-3,-4,0,-3,x
O=C1Cc2ccccc2Sc2cc(OCCCN3CCCCC3)ccc21,-8,8,3,-23,x
Cc1ccc(-c2nnc(SCC(=O)Nc3ccc4c(c3)OCCO4)n2-c2ccc(C)cc2)cc1,x,x,9,x,x
C#CCOCCOCCOCCNc1nc(N2CCN(C(=O)CCCCCCCCCCNC(=O)[C@@H](CCC(=O)O)n3cc(CCCCCN)nn3)CC2)nc(N2CCN(C(=O)CCCCCCCCCCNC(=O)[C@H](CO)n3cc(CCCSC)nn3)CC2)n1,48*,47*,x,2,-7
O=C(Nc1nnc([C@H]2C[C@H](O)[C@@H](CO)O2)s1)NC(c1ccccc1)c1ccccc1,0,5,2,x,x
CCC(C)Sc1cccc(-c2nc3ccc(C)cn3c2NCc2ccccc2)c1 (configuration not stated),9,-10,2,-3,x
O=C(NC1CCCCC1)C(C1CC1)n1c(=O)c(-c2ccccc2)nc2ccccc21 (configuration not stated),x,-5,0,x,x
O=C(NCc1cccc(OC(F)(F)F)c1)c1cccc2c1C(=O)c1ccc(-c3ccc(F)cc3OCc3ccccc3)cc1S2(=O)=O,48*,-3,10,x,33
COC(=O)c1cc(-c2cc3ccccc3s2)c(=O)n2c1CCC2,x,x,2,x,x
CCCC(C)C(=O)Nc1nc(C)c(-c2csc(Nc3cc(Cl)ccc3C)n2)s1 (configuration not stated),28*,-11,29,-85,13
COc1ccc(/C=N/NC(=O)c2nc(-c3ccccc3)cc(-c3ccccc3)n2)cc1O,38*,6,15,27,42
CCOC(=O)c1cc(OC(=O)c2ccccc2)n(-c2ccccc2)n1,8,4,29,2,x
CC(=O)Nc1ccc(S(=O)(=O)/N=C2\SCCN2S(=O)(=O)c2ccc(NC(C)=O)cc2)cc1,58*,3,8,-1,48
Cc1cc2nc(-c3ccco3)c(Cc3cccc(Cl)c3)n2c(C)c1Br,61*,26*,34,x,21
Clc1ccc(Cn2c(/C=C/c3ccco3)nc3ccccc32)cc1,34*,9,13,58*,43
N#Cc1c(SCc2c(Cl)cccc2Cl)nc(N)[nH]c1=S,30*,6,23,x,47*
CCN1CCc2c(sc3c2c(NCc2ccco2)nc2nnnn23)C1,38*,17,-3,15,8
COc1ccc(OC)c(NC(=O)CN2C(=O)NC3(CCCc4ccccc43)C2=O)c1 (configuration not stated),2,8,0,x,x
COC(=O)c1ccc(Cn2nnc3c(=O)[nH]c(C4CCCN(S(=O)(=O)c5ccc(C)cc5)C4)nc32)cc1 (configuration not stated),29*,2,3,21,2
CCOC(=O)c1cc(-c2cccs2)nc2c1c(C)nn2-c1ccccn1,10,0,9,5,x
CCOC(=O)c1[nH]c2ccccc2c1NC(=O)c1cc(OC)c(OC)c(OC)c1,-7,5,-3,2,x
CCCc1ccc2c(C)cccc2n1,x,x,1,x,x
Cc1ccccc1CN1C(=O)c2ccccc2C1c1nnnn1C(C)C (configuration not stated),-5,-6,3,x,x
SMILES,NadD inh,ABHD5 PLIN5 PPI,rCAG RNA binder,core dimer inh,NadD conf
Cc1cc(NC(=O)c2ccccc2NS(=O)(=O)c2c(C)c(C)cc(C)c2C)no1,8,-9,25,1,x
Cc1ccc(-n2nc3c(c2NC(=O)/C=C\c2ccc4c(c2)OCO4)CSC3)cc1,41*,-8,24,39,62*
Cc1cccc(N(CC(=O)NC2CCCC2)C(=O)c2cc3cc4cccc(C)c4nc3s2)c1C,40*,-4,3,-5,10
CCOc1ccc(S(=O)(=O)Nc2nc3ccccc3nc2-n2ccc(=NC(=O)c3cccs3)cc2)cc1,26*,3,7,-19,4
COc1ccc2nc(NC(=O)C3CCN(S(=O)(=O)c4cccc5nsnc45)CC3)sc2c1,41*,6,19,3,19
Cc1cccc(NCc2ccc(O)c3ncccc23)c1,37*,-10,4,-2,27
COc1ccc(Nc2nnc(SC(C(=O)Nc3ccc(OC)c(Cl)c3)c3ccccc3)s2)cc1 (configuration not stated),32*,-5,19,40,48
CS(=O)(=O)NCCNc1ncc(C(F)(F)F)cc1Cl,-4,-9,-2,-2,x
O=C(N[C@H]1C/C=C\C[C@@H](CC(=O)N(CCO)Cc2ccccc2)C(=O)N[C@H](Cc2c[nH]c3ccccc23)COC1=O)OCC1c2ccccc2-c2ccccc21,36*,12,14,x,25
COc1ccc(C2CC(c3ccc(C)o3)=NN2C(C)=O)cc1 (configuration not stated),1,2,-6,4,x
N#C/C(=C/c1ccc(-c2ccc([N+](=O)[O-])cc2)o1)C(=O)Nc1nc(-c2cccs2)cs1,48*,-5,14,x,6
O=S(c1ccccc1O)S(=O)c1ccccc1O (configuration not stated),39*,-11,72*,x,68*
CCOc1ccc(C(CC(=O)O)NC(=O)c2sc3ccccc3c2Cl)cc1 (configuration not stated),-8,0,29,-4,x
CC(COc1cc(F)cc(C#N)c1)CN1CCC(C(O)(c2ccccc2)c2ccccc2)CC1 (configuration not stated),x,x,-2,x,x
C[C@@H]1CN([C@H](C)CO)C(=O)c2cc(NC(=O)Nc3cccc4ccccc34)ccc2O[C@H]1CN(C)Cc1ccc(C(F)(F)F)cc1,23,-3,9,x,x
Cc1ccc(S(=O)(=O)Nc2ccc(Nc3nccn4c(-c5ccc6ccccc6c5)cnc34)cc2)cc1,41*,-1,19,x,53*
COc1ccc([C@@H]2CC=C(C(=O)O)[C@H](c3ccc(F)cc3)N2S(=O)(=O)c2ccc(C)cc2)cc1OC,-3,-12,26,10,x
C/C(=N\Nc1ccc(F)cc1F)c1ccc(N2CCOCC2)cc1,9,1,11,-2,x
O=C(NCCc1c[nH]c2ccccc12)C1CCC(Cn2c(=S)[nH]c3ccccc3c2=O)CC1 (configuration not stated),33*,0,20,9,25
Cc1ccc(Cn2nnc3c(=O)[nH]c(C4CCN(S(=O)(=O)c5ccc(S(=O)(=O)NC6CC6)cc5)CC4)nc32)cc1,31*,7,15,15,44*
Cc1ccc(C(CCN(Cc2ccccc2)C(=O)c2ccco2)c2ccco2)cc1 (configuration not stated),38*,29*,10,38,37
Cc1ccccc1[C@H](NC1c2ccccc2C=Cc2ccccc21)P(=O)(c1ccccc1)c1ccccc1,31*,11,11,x,38
Cc1ccc2nc(-c3ccc(Cl)cc3)c(Cc3ccsc3)n2c1,x,x,13,x,x

# From PubChem
